Measured values from ChEMBL document CHEMBL4513216, “Probing the Open Global Health Chemical Diversity Library for Multistage-Active Starting Points for Next-Generation Antimalarials” (ACS Infect Dis, 2020).

Assay: Toxicity liver stage against HepG2, at 10uM
Format: cell-based
Set-up: test concentration 10 uM, cell line HepG2-A16-CD81EGFP
Conditions: human, HepG2-A16-CD81EGFP cells; read-out: INHIBITION
Summary of the method: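 Uninfected HepG2-A16-CD81EGFP cells, 3 × 10^3 per well, 1536-well, plated on prespotted compound at 10 μM final, parasite-free screening media added to match infected plates; puromycin 10 μM positive, DMSO 0.5% negative; run in parallel with 48 h PbLuc assay at 37 °C, 5% CO2; viability by CellTiter-Glo luminescence, normalized to controls.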

Cc1ccc(NC(=O)c2cc(S(=O)(=O)N3CCCCC3)c[nH]2)cc1F
cytotoxicity at 10 µM: 1.26%

COCCN(CCOC)Cc1c(C)nc2ccccc2c1O
cytotoxicity at 10 µM: 2.08%

CC(C)(C)C(=O)NC[C@H]1Cn2c(-c3ccccc3)cnc2CO1
cytotoxicity at 10 µM: -3.69%

Cc1n[nH]c2nc(-c3ccccc3O)cc(C(=O)O)c12
cytotoxicity at 10 µM: -1.55%

COC(=O)c1ccc(C2SCC(=O)Nc3c2cnn3C2CCCC2)cc1 (stereo not drawn)
cytotoxicity at 10 µM: 1.9%

CN1CCCCC12CCN(c1nncs1)C2 (stereo not drawn)
cytotoxicity at 10 µM: 7.1%

O=C(c1ncn2c1CNS(=O)(=O)c1ccccc1-2)N1CCCCC1
cytotoxicity at 10 µM: 9.52%

Cc1cnc(N2CCC3(CC2)CC3CNC(=O)N(C)C)nc1 (stereo not drawn)
cytotoxicity at 10 µM: 8.82%

COCC1CN(Cc2ccoc2)Cc2cn(C)nc21 (stereo not drawn)
cytotoxicity at 10 µM: 7.55%

CO[C@H]1CCN(S(=O)(=O)c2cn(C)cn2)[C@H]1Cc1ccncc1
cytotoxicity at 10 µM: 9.43%

CN(C)C(=O)N1CCN(C)c2ncccc2C1
cytotoxicity at 10 µM: -4.14%

O=C1COc2ccc(S(=O)(=O)NC3CC3)c3c2N1CCC3
cytotoxicity at 10 µM: -16.7%

CC(C)NC(=O)[C@@H]1CN(C(=O)C2CC2)C[C@]12Cc1ccccc1C(=O)N2
cytotoxicity at 10 µM: 1.48%

CN(C)c1ncc(I)c(C2CCCN2S(C)(=O)=O)n1 (stereo not drawn)
cytotoxicity at 10 µM: 3.8%

Cc1ccc(CC(=O)N2CCOC(c3ncc(CN(C)C)[nH]3)C2)s1 (stereo not drawn)
cytotoxicity at 10 µM: -3.47%

Cc1nn(C)cc1-c1cc(C(=O)N2CCc3ncc(Cl)cc3C2)on1
cytotoxicity at 10 µM: -4.96%

CC(C)N1CCCC1c1cc(CCO)[nH]n1 (stereo not drawn)
cytotoxicity at 10 µM: 0.895%

Cc1noc(C)c1CCC(=O)N[C@@H]1CC[C@@H](Oc2cccnc2)[C@@H]1O
cytotoxicity at 10 µM: -2.62%

CC(C)N(C(=O)c1ccnc(OCC(F)(F)F)c1)c1cccnc1
cytotoxicity at 10 µM: 8.05%

Cc1nc2cc(NCc3cnn(C)c3)ccc2n1C
cytotoxicity at 10 µM: 13.1%

N#Cc1cccc(CN2CCCC2Cn2cncn2)c1 (stereo not drawn)
cytotoxicity at 10 µM: 3.15%

CC(C)c1noc(CCNC(=O)NCC2COc3ccccc3O2)n1 (stereo not drawn)
cytotoxicity at 10 µM: 1.03%

COC(=O)c1ccc(N(C(=O)c2ccncc2)C(C)C)c(C)c1
cytotoxicity at 10 µM: 0.503%

Cc1noc(CCCC(=O)NCCc2cc3ccccc3[nH]2)n1
cytotoxicity at 10 µM: 1.38%

CC(NCc1ccccc1CN1CCCC1=O)c1ccc(C#N)cc1 (stereo not drawn)
cytotoxicity at 10 µM: 3.09%

COC(=O)c1ccc(Cn2nc(C)cc2C)c(OC)c1
cytotoxicity at 10 µM: 10.7%

COCCS(=O)(=O)NC(=O)c1nnn(-c2ccc(F)cc2)c1C1CC1
cytotoxicity at 10 µM: 0.188%

O=C(NCc1ccc(CN2CCCCC2)cc1)Nc1cccnc1
cytotoxicity at 10 µM: 74.5%

COc1cc(C)nc(N2CCN(C(=O)CCc3ccncc3)CC2)n1
cytotoxicity at 10 µM: -5%

O=C(CCC(=O)N1CCCC1c1ccsc1)N1CCOCC1 (stereo not drawn)
cytotoxicity at 10 µM: -10.2%

COc1c(C2CCCN2C(=O)c2ccco2)c(C)nn1C (stereo not drawn)
cytotoxicity at 10 µM: -1.68%

CCCN(C(=O)c1cnns1)C1CCCN(Cc2ccccc2)C1 (stereo not drawn)
cytotoxicity at 10 µM: -4.35%

COC(=O)c1ccc(OCCn2cnc(C#N)n2)cc1
cytotoxicity at 10 µM: -2.01%

CN1CCN(C)C(CNc2c(C#N)cnc3ccc(Cl)cc23)C1 (stereo not drawn)
cytotoxicity at 10 µM: -4.58%

Cc1nc(S(=O)(=O)CCn2cccn2)n(C2CCCCC2)c1C
cytotoxicity at 10 µM: -5.58%

COc1cccc(CNc2nnc(C(C)(C)C)o2)c1OC
cytotoxicity at 10 µM: -0.508%

CC(NC1(CNC(=O)Cn2cccn2)CCOCC1)c1ccccc1 (stereo not drawn)
cytotoxicity at 10 µM: -3.07%

OC(CN(Cc1ccccc1)Cc1ccncc1)c1cccs1 (stereo not drawn)
cytotoxicity at 10 µM: -3.65%

COc1ccc(C(=O)NS(=O)(=O)c2cncc(Br)c2)cc1OC
cytotoxicity at 10 µM: 4.36%

CC(NC(=O)CCCOc1ccccc1Cl)c1ccncc1 (stereo not drawn)
cytotoxicity at 10 µM: -13%

CCC(NC1CCN(C(=O)c2ccccc2)CC1)c1cccs1 (stereo not drawn)
cytotoxicity at 10 µM: -2.62%

CC(=O)N1CCOC(Cc2cccc(C(F)(F)F)c2)C1 (stereo not drawn)
cytotoxicity at 10 µM: -6.64%

CN(CC1(O)CCCN(Cc2cccc(F)c2F)C1=O)C1CCCCC1 (stereo not drawn)
cytotoxicity at 10 µM: -11.1%

Cc1ccsc1[C@@H]1CCN(C(=O)CCC(=O)c2ccccc2)C[C@H]1O
cytotoxicity at 10 µM: 3.52%

CCn1c(C)nnc1SCCn1cc(-c2ncc[nH]2)nn1
cytotoxicity at 10 µM: -6.99%

CCc1ncc(S(C)(=O)=O)c(C2CCCNC2)n1 (stereo not drawn)
cytotoxicity at 10 µM: -14.2%

C[C@@H]1CN(CCCOc2ccc(F)cc2)CC[C@@]1(O)C1CCOCC1
cytotoxicity at 10 µM: -8.01%

COCCNS(=O)(=O)c1cccc2c1CN(C(=O)c1cc(C)on1)CC2
cytotoxicity at 10 µM: 1.63%

Cc1c(C(C)N)cnn1-c1cccc2ccccc12 (stereo not drawn)
cytotoxicity at 10 µM: 10.7%

CCc1oc(C(=O)NC(C)c2ncn[nH]2)cc1CN1CCCC1 (stereo not drawn)
cytotoxicity at 10 µM: -5.92%

COCCn1ccnc1C1CCN(C(=O)CSc2nnc(C)o2)CC1
cytotoxicity at 10 µM: -11.5%

CC1CCCCN1C1CN(c2nc(C3CCCC3)nc3c2cnn3C)C1 (stereo not drawn)
cytotoxicity at 10 µM: -0.699%

O=C(O)C(c1ccc2c(c1)OCCO2)N1CCC(N2CCSCC2)CC1 (stereo not drawn)
cytotoxicity at 10 µM: -1.1%

O=C(c1ccccc1-c1nc[nH]n1)N1CCOC(C(F)(F)F)C1 (stereo not drawn)
cytotoxicity at 10 µM: -0.359%

Cc1ccc(Cl)c(CN2CCC3(CC2)C(C(=O)O)CC(=O)N3C)c1F (stereo not drawn)
cytotoxicity at 10 µM: 2.64%

O=C(NCCN1CCCCCC1)c1coc(COc2ccc(F)cc2)n1
cytotoxicity at 10 µM: -4.07%

CS(=O)(=O)NCCC(=O)Nc1cnn(-c2ccccc2Cl)c1
cytotoxicity at 10 µM: -0.0414%

O=C(CN1CCCC1c1noc(C2CC2)n1)NCCc1ccsc1 (stereo not drawn)
cytotoxicity at 10 µM: 2.82%

Cc1ccc(NC2CCN(C(=O)CCc3c(C)noc3C)CC2)nn1
cytotoxicity at 10 µM: -11.4%

Cc1nc(CN2CCC(N(C)Cc3nnc(C4CC4)n3C)C2)cs1 (stereo not drawn)
cytotoxicity at 10 µM: -10.7%

Cc1nn(C)c(Cl)c1C1CCCN1C(=O)c1ccc2c(c1)COC2 (stereo not drawn)
cytotoxicity at 10 µM: -16.1%

COc1ccccc1CNC(C)c1ccc2[nH]c(=O)[nH]c2c1 (stereo not drawn)
cytotoxicity at 10 µM: -18%

CCc1nc2n(n1)CC(NCCC(=O)Nc1cc(C)on1)CC2 (stereo not drawn)
cytotoxicity at 10 µM: -10%

N#Cc1ccc(OCC(O)CN2CCC(c3ccn[nH]3)CC2)cc1 (stereo not drawn)
cytotoxicity at 10 µM: -3.33%

COCCOc1cccc(CNCC2CN(C)CCO2)c1 (stereo not drawn)
cytotoxicity at 10 µM: -14.8%

Fc1cccc(-c2nc(CN3CCCC3Cn3cncn3)co2)c1 (stereo not drawn)
cytotoxicity at 10 µM: -5.61%

O=C(NCc1cccnc1N1CCCCC1)c1cccs1
cytotoxicity at 10 µM: -4.43%

O=C(NCc1cc[nH]n1)NCC(O)c1ccccc1F (stereo not drawn)
cytotoxicity at 10 µM: -17.1%

CC(Cn1ccnc1)NC(=O)N(C)Cc1ccc2c(c1)OCO2 (stereo not drawn)
cytotoxicity at 10 µM: -16.1%

COCCN1CCN(Cc2cccc(C(=O)N(C)C)c2)CC1
cytotoxicity at 10 µM: -6.79%

O=C(CN1CCCC(Cn2cncn2)C1)NCCCc1ccccc1 (stereo not drawn)
cytotoxicity at 10 µM: -10.7%

Cc1ccccc1-c1noc(CN2CCc3nn(C)c(=O)cc3C2)n1
cytotoxicity at 10 µM: -12.5%

O=C(COc1cccc(Cl)c1)N1CCOCC1c1ncon1 (stereo not drawn)
cytotoxicity at 10 µM: -12.3%

Cc1csc(N2CCCN(C(=O)CCNc3ncccn3)CC2)n1
cytotoxicity at 10 µM: -10.5%

CC(C)(C)OC(=O)NCCNC(=O)c1ccc(-c2ccco2)[nH]c1=O
cytotoxicity at 10 µM: -13.1%

O=C(c1ccc2c(c1)OCCCO2)N1CCCC(n2cccn2)C1 (stereo not drawn)
cytotoxicity at 10 µM: -15.6%

CC(NC(=O)Nc1cccnc1N1CCCC1)c1ccncc1 (stereo not drawn)
cytotoxicity at 10 µM: -19.3%

Cc1ccc(N2CCCC(NCc3ccc4c(c3)CCO4)C2)nn1 (stereo not drawn)
cytotoxicity at 10 µM: -16.1%

N#CCc1ccc(OCC(=O)N2CCCC(n3cccn3)C2)cc1 (stereo not drawn)
cytotoxicity at 10 µM: -4%

CO[C@@H]1CCN(Cc2cnn(C)c2)[C@@H]2CN(Cc3ccco3)C[C@@H]21
cytotoxicity at 10 µM: -12.5%

O=C(O)[C@]12CCCN(Cc3ccoc3)C[C@H]1CN(c1ncccn1)C2
cytotoxicity at 10 µM: 7.37%

COCCN1CCO[C@@H]2CN(C(=O)NCc3ccccc3)CC[C@@H]2C1
cytotoxicity at 10 µM: 3.23%

CN1CCC2(CCN(Cc3nccs3)CC2)C1=O
cytotoxicity at 10 µM: -3.03%
